Laboratory results published in article PMC3457786 (Journal of chromatography. B, Analytical technologies in …, 2012).
“Also recorded” adds a separate entry of the source. Where two headings read alike, the source gives them in different places.

Tests used:
HIV-1 = conditions: ref [14], cited from earlier work
Caco-2 monolayers [1] = assay: Drug transport; format: in vitro ADME, human; conditions: for Papp (× 10^−5) (cm/s) AP-to-BL / Papp (× 10^−5) (cm/s) BL-to-AP: 37°C, 30-120 min, mean ± SD (n=3)
[2] = tested on: labile iron pool (LIP) in THP-1 cells; assay: Calcein-based iron chelation assay; format: cell-based, human; conditions: iron-loaded THP-1 cells, 10 µM chelator, SIH as positive control
Summary of the method: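 THP-1 cells were loaded with ferric sulfate at 25 µM for 1 h (figure legend: iron(II) sulfate at 10 µM for 3 h, 37°C). They then took calcein-AM at 0.2 µM for 10 min at 37°C, were washed and resuspended in PBS. Chelator (10 µM) or SIH (30 µM) was added. Fluorescence (ex 465/em 510 nm) was read immediately in repeated 2-min cycles at 37°C, expressed as (F−Fi)/Fi, with Fi = fluorescence at time 0.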

Caco-2 cells [3] = assay: Cytotoxicity assay; format: cell-based; conditions: concentrations up to 500 µM, 24 h
[4] = Stability and isomer conversion of chelator solutions by HPLC; format: physicochemical; conditions: resolved by HPLC
Summary of the method: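 Solutions diluted in HBSS from 100 mM DMSO stocks, sonicated and warmed to 37°C. Stored at 4°C for one week with freeze-thaw, or 4 h at room temperature or 40°C. 50 µM solutions with a 10 µM thiosemicarbazone internal standard injected fresh and after 24 h at 4°C. Reversed-phase F5 column, 40°C, 1 mL/min, 2 mM ammonium acetate/10 mM EDTA–acetonitrile 50:50, pH 5.8, UV 318 nm.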

lung cancer xenografts = conditions: mice, oral route; ref (35); cited from earlier work
Cytotoxicity assay = format: cell-based; conditions: human
[5] = ref [30]; cited from earlier work
Caco-2 cells [6] = conditions: Caco-2 cells in vitro; ref [34]; cited from earlier work
Caco-2 monolayers [7] = assay: Lucifer yellow; format: in vitro ADME, human; conditions: either direction, at the ends of the experiments
[8] = 100 µM chelator, Caco-2 monolayers
[9] = 300 µM chelator, Caco-2 monolayers

## C=CCNC(=S)NN=C(c1ccccc1)c1ccccn1 [Bp4aT, 2-benzoylpyridine 4-allyl-3-thiosemicarbazone]
HIV-1; [15]
  IC50, inhibition of HIV-1 replication: nanomolar concentrations
Caco-2 monolayers [1]; 100 µM chelator
  Rnet, ratio of Papp (BL-to-AP) to Papp (AP-to-BL): 0.77
Caco-2 monolayers [1]; [8]
  Papp (× 10^−5) (cm/s) AP-to-BL: 1.670 ± 0.016 × 10^−5 cm/s
  Papp (× 10^−5) (cm/s) BL-to-AP: 1.292 ± 0.282 × 10^−5 cm/s
Caco-2 monolayers [1]; 300 µM chelator
  Rnet, ratio of Papp (BL-to-AP) to Papp (AP-to-BL): 0.92
Caco-2 monolayers [1]; [9]
  Papp (× 10^−5) (cm/s) AP-to-BL: 2.756 ± 0.261 × 10^−5 cm/s
  Papp (× 10^−5) (cm/s) BL-to-AP: 2.534 ± 0.454 × 10^−5 cm/s
Caco-2 monolayers [1]; relative to Bp4eT, Caco-2 monolayers
  Transport of Bp4aT faster than that of Bp4eT: approximately 1.5 fold
[2]
  Intracellular iron chelation (calcein de-quenching): slightly more effective intracellular iron chelators than SIH; also recorded: greater chelation efficacy than Bp4eT
Caco-2 cells [3]
  Effect on Caco-2 cell growth / cytotoxicity: little effect; also recorded: no apparent cytotoxicity
[4]
  E/Z isomer formation in aqueous solution: formed inter-convertible Z and E isomers

## CCNC(=S)NN=C(c1ccccc1)c1ccccn1 [Bp4eT, 2-benzoylpyridine 4-ethyl-3-thiosemicarbazone]
HIV-1; [15]
  IC50, inhibition of HIV-1 replication: nanomolar concentrations
Caco-2 monolayers [1]; 100 µM chelator
  Rnet, ratio of Papp (BL-to-AP) to Papp (AP-to-BL): 1.10
Caco-2 monolayers [1]; [8]
  Papp (× 10^−5) (cm/s) AP-to-BL: 0.809 ± 0.119 × 10^−5 cm/s
  Papp (× 10^−5) (cm/s) BL-to-AP: 0.889 ± 0.196 × 10^−5 cm/s
Caco-2 monolayers [1]; 300 µM chelator
  Rnet, ratio of Papp (BL-to-AP) to Papp (AP-to-BL): 0.89
Caco-2 monolayers [1]; [9]
  Papp (× 10^−5) (cm/s) AP-to-BL: 1.819 ± 0.302 × 10^−5 cm/s
  Papp (× 10^−5) (cm/s) BL-to-AP: 1.627 ± 0.107 × 10^−5 cm/s
[2]
  Intracellular iron chelation (calcein de-quenching): slightly more effective intracellular iron chelators than SIH
[4]
  E/Z isomer formation in aqueous solution: formed inter-convertible Z and E isomers

## CN(C)C(=S)NN=C(c1ccccc1)c1ccccn1 [Bp44mT, 2-benzoylpyridine-4,4-dimethyl-3-thiosemicarbazone]
Lung cancer xenografts
  Efficacy against lung cancer xenografts: marked efficacy

## NC(=S)NN=C(c1ccccc1)c1ccccn1 [BpT, 2-benzoylpyridine thiosemicarbazone]
Cytotoxicity assay
  viability at 24 h, 500 µM: ~70%

## CC(=O)N(O)CCCCCNC(=O)CCC(=O)N(O)CCCCCNC(=O)CCC(=O)N(O)CCCCCN [DFO, desferrioxamine]
[5]
  Absorption through the gastrointestinal tract: very poor absorption

## O=C(O)c1ccc(-n2nc(-c3ccccc3O)nc2-c2ccccc2O)cc1 [ICL670, 4-[3,5-bis-(hydroxyphenyl)-1,2,4-triazol-1-yl]-benzoic acid, reference compound]
HIV-1; [15]
  IC50, inhibition of HIV-1 replication: high micromolar concentrations
HIV-1
  IC50, inhibition of HIV-1 replication: high micromolar range
Caco-2 cells [6]
  Papp value: 1.66 ± 0.13 × 10^−5 cm/s

## lucifer yellow [LY]
Caco-2 monolayers [7]
  LY recovered from the receiver chambers: Less than 2%
